Measured values pooled from the literature.
Compare with care: the assays were run in different laboratories.

SMILES | cell line | test | setting | IC50 [µM]
O=C(O)Cc1ccccc1Nc1c(Cl)cccc1Cl | RAW264.7 | reactive oxygen species, inhibitor | LPS-stimulated | 50.1
Cc1ccc2nc(-c3ccco3)[nH]c2c1 | human Rhabdomyosarcoma cell | cell growth or viability, MTT | 48 h | > 100
O=C(/C=C(/C=C/c1cccnc1)NC1CCCCC1)/C=C/c1cccnc1 | CHO-K1 | cell growth or viability, SRB | 72 h | 20.4
COc1cc(/C=C/C(=O)CC(=O)/C=C/c2ccc(O)c(OC)c2)ccc1O | CHO-K1 | cell growth or viability, SRB | 72 h | 38.8
CC(C)C[C@H](NC(=O)[C@H](Cc1ccccc1)NC(=O)c1cnccn1)B(O)O | SNU-840 | cell growth or viability, ATP luminescence | – | 0.0081
O=C(Cn1ccnc1[N+](=O)[O-])NCc1ccccc1 | RAW264.7 | cell growth or viability, MTT | – | > 240
COc1cccc2c1C(=O)c1c(O)c3c(c(O)c1C2=O)C[C@@](O)(C(=O)CO)C[C@@H]3O[C@H]1C[C@H](N)[C@H](O)[C@H](C)O1 | CHO-K1 | cell growth or viability, SRB | 72 h | 2.4
COCCNC(=C\C(=O)/C=C/c1cccnc1)/C=C/c1cccnc1 | CHO-K1 | cell growth or viability, SRB | 72 h | 71.7
Cc1ccc2nc(-c3ccc([N+](=O)[O-])cc3)n(Cc3ccccc3Cl)c2c1 | human Rhabdomyosarcoma cell | cell growth or viability, MTT | – | 17.6
Brc1ccc(Nc2nc(N/N=C\c3c[nH]c4ccccc34)nc(Nc3ccccc3)n2)cc1 | SK-BR-3 | cell growth or viability, SRB | 72 h | 12.2
c1ccc2[nH]c(-c3ccc4c(c3)OCO4)nc2c1 | human Rhabdomyosarcoma cell | cell growth or viability, MTT | 48 h | > 100
COc1ccccc1OCCN(C)CC(O)COc1cccc2[nH]c3ccccc3c12 (stereo not shown) | NCI-H1299 | cell growth or viability, CCK-8 | 72 h | 39.5
COc1cc(Nc2nccc(-c3cnn4nc(OC)ccc34)n2)cc(C(F)(F)F)c1 | SNU-840 | cell growth or viability, ATP luminescence | – | 0.37
COCOc1c(OC)cc(C(=O)c2csc(-c3ccccc3)n2)cc1OC | B16-F1 | cell growth or viability, SRB | – | 0.055
COCCCNC(=C\C(=O)/C=C/c1cccnc1)/C=C/c1cccnc1 | CHO-K1 | cell growth or viability, MTT | 72 h | 21.3
CN(C)c1ccc(-c2nc3ccccn3c2NC(C)(C)C)cc1 | Vero | cell growth or viability, MTT | 48 h | 87
O=C1C=C(/C=C/c2cccnc2)N(CCCO)C(c2cccnc2)C1 (stereo not shown) | CHO-K1 | cell growth or viability, MTT | 72 h | > 75
CCCCN(CCCC)C(=O)c1ncn2c(=O)n(C)nnc12 | D54 | cell growth or viability, resazurin | 7 days | 11
CCCNc1nc(NCCC)nc(Nc2ccc(Br)cc2)n1 | SK-BR-3 | cell growth or viability, SRB | 72 h | 22.5
COc1ccc(-c2nc3ccccc3[nH]2)cc1O | human Rhabdomyosarcoma cell | cell growth or viability, MTT | 48 h | 53.1
COc1cccc2c1C(=O)c1c(O)c3c(c(O)c1C2=O)C[C@@](O)(C(=O)CO)C[C@@H]3O[C@H]1C[C@H](N)[C@H](O)[C@H](C)O1 | CHO-K1 | cell growth or viability, MTT | 72 h | 1.4
COc1ccccc1/C=C/CNCC(O)COc1ccc2[nH]ccc2c1 (stereo not shown) | NCI-H1299 | cell growth or viability, CCK-8 | 72 h | 25.3
CC(=O)O[C@@]12CO[C@@H]1C[C@H](O)[C@@]1(C)C(=O)[C@H](O)C3=C(C)[C@@H](OC(=O)[C@H](O)[C@@H](NC(=O)OC(C)(C)C)c4ccccc4)C[C@@](O)([C@@H](OC(=O)c4ccccc4)[C@H]21)C3(C)C | MDA-MB-436 | cell growth or viability, ATP luminescence | 72 h | 0.0037
COc1cc2c(Oc3ccc(NC(=O)C4(C(=O)Nc5ccc(F)cc5)CC4)cc3F)ccnc2cc1OCCCN1CCOCC1 | Rh30 | cell growth or viability | 72 h | 0.6
COc1cc(/C=C/C(=O)/C=C(O)/C=C/c2ccnc3ccccc23)ccc1O | CHO-K1 | cell growth or viability, MTT | 72 h | 22.3

SMILES | cell line | test | setting | IC50 [µM]
O=C(/C=C(O)/C=C/c1cccnc1)/C=C/c1cccnc1 | CHO-K1 | cell growth or viability, MTT | 72 h | 7.2
CCn1c(-c2nnc(NC(=O)c3cc4c([nH]c5ccccc54)c(-c4cc(OC)c(OC)c(OC)c4)n3)s2)cc2ccccc21 | HL-60 | cell growth or viability, MTT | 72 h | 43.2
Cc1ccc2nc(-c3ccco3)n(Cc3ccccc3)c2c1 | human Rhabdomyosarcoma cell | cell growth or viability, MTT | – | 39.2
Cn1nnc2c(C(=O)N3CCCC3)ncn2c1=O | D54 | cell growth or viability, resazurin | 7 days | 12
C[C@@H](Oc1cc(-c2cnn(C3CCNCC3)c2)cnc1N)c1c(Cl)ccc(F)c1Cl | Rh30 | cell growth or viability | 72 h | 0.99
COc1ccccc1/C=C/CNCC(O)COc1ccc(C2CCCCC2)cc1 (stereo not shown) | NCI-H1299 | cell growth or viability, CCK-8 | 72 h | 29.5
COc1cc(/C=C/C(=O)/C=C(O)/C=C/c2cccnc2)ccc1O | CHO-K1 | cell growth or viability, SRB | 72 h | 36.1
O=C(/C=C(/C=C/c1cccnc1)NCCCO)/C=C/c1cccnc1 | CHO-K1 | cell growth or viability, MTT | 72 h | > 75
Cc1ccc2nc(-c3c(F)cccc3Cl)[nH]c2c1 | human Rhabdomyosarcoma cell | cell growth or viability, MTT | 48 h | 45.1
O=[N+]([O-])c1ccc(-c2nc3cnccn3c2NC2CCCCC2)cc1 | Vero | cell growth or viability, MTT | 48 h | 64
Cn1nnc2c(C(N)=O)ncn2c1=O | D54 | cell growth or viability, resazurin | 7 days | 12
Cc1ccc2nc(-c3ccc(F)cc3)n(Cc3ccccc3)c2c1 | human Rhabdomyosarcoma cell | cell growth or viability, MTT | – | 35.1
O=C(/C=C(O)/C=C/c1cccnc1)/C=C/c1c[nH]c2ccccc12 | CHO-K1 | cell growth or viability, SRB | 72 h | 24.3
COc1ccccc1CCNCC(O)COc1cccc2[nH]c3ccccc3c12 (stereo not shown) | NCI-H1299 | cell growth or viability, CCK-8 | 72 h | 15.2
CCn1c(-c2nnc(NC(=O)c3cc4c([nH]c5ccccc54)c(-c4ccc(C)cc4)n3)s2)cc2ccccc21 | HL-60 | cell growth or viability, MTT | 72 h | 39.6
COc1ccccc1NCCCNCC(O)COc1cccc2[nH]c3ccccc3c12 (stereo not shown) | NCI-H1299 | cell growth or viability, CCK-8 | 72 h | 8.9
COc1cc(/C=C/C(=O)/C=C(O)/C=C/c2c[nH]c3ccccc23)ccc1O | CHO-K1 | cell growth or viability, MTT | 72 h | 26.4
Cc1ccc2nc(-c3cccnc3)[nH]c2c1 | human Rhabdomyosarcoma cell | cell growth or viability, MTT | 48 h | 83.6
COc1ccccc1/C=C/CNCC(O)COc1ccc2ccccc2c1 (stereo not shown) | NCI-H1299 | cell growth or viability, CCK-8 | 72 h | 16.3
Nc1ccccc1-c1nc2cnccn2c1NC1CCCCC1 | Vero | cell growth or viability, MTT | 48 h | 75
COc1cc(/C=C/C(=O)/C=C(O)/C=C/c2ccc[nH]2)ccc1O | CHO-K1 | cell growth or viability, SRB | 72 h | 49
COc1ccccc1/C=C/CNCC(O)COc1ccc2[nH]c3ccccc3c2c1 (stereo not shown) | NCI-H1299 | cell growth or viability, CCK-8 | 72 h | 6.1
O=C(/C=C(O)/C=C/c1ccncc1)/C=C/c1c[nH]c2ccccc12 | CHO-K1 | cell growth or viability, MTT | 72 h | 42.9
O=C(/C=C(/C=C/c1cccnc1)NCCO)/C=C/c1cccnc1 | CHO-K1 | cell growth or viability, SRB | 72 h | > 75
